We go through five compounds from PubChem BioAssay AID493037 (Johns Hopkins Ion Channel Center, 2011).

Potassium voltage-gated channel subfamily KQT member 2 (Rattus norvegicus), sequence (O88943 whole entry, looked up): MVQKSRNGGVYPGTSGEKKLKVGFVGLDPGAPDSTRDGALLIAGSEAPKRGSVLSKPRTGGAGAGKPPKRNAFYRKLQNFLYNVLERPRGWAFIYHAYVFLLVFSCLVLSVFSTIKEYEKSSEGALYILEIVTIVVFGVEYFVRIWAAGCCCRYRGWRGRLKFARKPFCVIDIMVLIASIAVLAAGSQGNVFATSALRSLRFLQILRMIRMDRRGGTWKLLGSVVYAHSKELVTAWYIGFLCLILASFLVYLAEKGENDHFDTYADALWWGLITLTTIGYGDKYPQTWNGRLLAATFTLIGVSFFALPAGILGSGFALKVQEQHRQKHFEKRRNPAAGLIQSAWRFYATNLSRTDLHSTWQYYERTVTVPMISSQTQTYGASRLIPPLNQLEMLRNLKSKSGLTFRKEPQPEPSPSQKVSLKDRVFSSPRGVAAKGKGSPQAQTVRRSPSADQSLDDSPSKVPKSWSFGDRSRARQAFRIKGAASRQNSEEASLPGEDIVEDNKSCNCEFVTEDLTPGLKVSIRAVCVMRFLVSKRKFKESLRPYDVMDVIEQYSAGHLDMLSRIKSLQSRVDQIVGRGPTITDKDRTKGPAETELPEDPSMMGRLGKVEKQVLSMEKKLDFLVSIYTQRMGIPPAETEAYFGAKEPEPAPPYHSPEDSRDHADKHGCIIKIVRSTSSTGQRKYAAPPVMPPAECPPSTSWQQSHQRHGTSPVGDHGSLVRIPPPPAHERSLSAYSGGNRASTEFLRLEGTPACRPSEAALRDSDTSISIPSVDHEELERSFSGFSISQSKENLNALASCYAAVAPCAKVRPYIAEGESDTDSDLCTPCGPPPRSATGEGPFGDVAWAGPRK

This test addresses Potassium voltage-gated channel subfamily KQT member 2 (Rattus norvegicus) (UniProt O88943). Put plainly: concentration-dependent KCNQ2 opening potency – cell-based, FluxOR thallium flux, mode of action, dose response (AID 493037). Particulars: KCNQ2-expressing cells, FluxOR thallium flux fluorescence. Put shortly: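 Assay system: CHO cells expressing KCNQ2 potassium channel, loaded with FluxOR dye | Also added: Potassium sulfate plus thallium sulfate stimulus, 12.5 mM each in 5x stock | Incubation: 20 min compound pre-incubation, room temperature | Technique: FluxOR thallium-flux fluorescence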
Regarding `Cc1cc(C)c(NC(=O)C2CC3CCC2C3)c(C)c1` (stereo not given), the EC50 was 0.359 µM.

In the case of `CCCCC(=O)Nc1c(C)cc(C)cc1Cl`, the EC50 is 3.75 µM.

As for `Cc1cc(C)c(NC(=O)CC(C)(C)C)c(Cl)c1`, the EC50 was 2.1 µM.

As to `Cc1cccc(C)c1NC(=O)C1CC2CCC1C2` (stereo not given), the EC50 was 2.05 µM.

As for `Cc1ccc(C)c(NC(=O)C2CC3CCC2C3)c1` (stereo not given), the EC50 was 1.05 µM.
